Reference: paper PMC12749539 (Scientific Reports, 2025)

How the values were obtained:
[1] = system: ZIKV; conditions: read-out: previously reported EC50; anti-ZIKV; cited from earlier work
[2] = system: Zika virus (ZIKV) MR766 strain; test: EC50 dose-response in ZIKV-infected Vero cells; assay type: cell-based; conditions: CC50/EC50, Vero cells
Method in brief: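 Vero CCL-81 monolayers were seeded at 1.2 × 10⁶ cells per plate one day before. Serial dilutions of test compound in DMEM (methods: 50–0.2 µM; legend: 0.2–100 µM) were added together with ZIKV MR766 at 100 TCID50/mL. Plates were held 6 days at 37 °C and 5% CO2, with virus and cell controls. Crystal violet read viability. EC50 came from four-parameter logistic fit of triplicate data. SI = CC50/EC50.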

[3] = CC50 cytotoxicity in uninfected Vero cells; assay type: cell-based; conditions: African green monkey
Method in brief: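 Vero CCL-81 cells in DMEM with 10% FBS were seeded at 1.2 × 10⁶ cells per plate one day ahead. Uninfected monolayers were exposed to serial dilutions of test compound in DMEM (50–0.2 µM) for 6 days at 37 °C and 5% CO2. Viability was read by crystal violet staining. CC50 came from four-parameter logistic nonlinear regression of triplicate data, with 95% CIs from log-transformed estimates.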

| Compound | EC50 [1] [µM] | selectivity index (SI) [2] | CC50 at 6 days [3] [µM] |
| --- | --- | --- | --- |
| COC1=C[C@]23CCCN2CCc2cc4c(cc2[C@@H]3[C@@H]1O)OCO4 [Cephalotaxine] | 40 | – | – |
| CCCCC(CC)COC(=O)CC(C(=O)OCC(CC)CCCC)S(=O)(=O)O (stereo not drawn) [Docusate Sodium] | – | 3.49 | 8.19 |
